{"data": "Measurements of several laboratories", "action": "inhibitor", "CDK5 with p25": "Cyclin-dependent kinase 5, with p25 (CDK5, Homo sapiens, UniProt Q00535)", "note": "Compare with care: the assays were run in different laboratories."}
{"Compound": "COc1cc2ncnc(Nc3ccc(Oc4ccccc4)c(C)c3C)c2cc1OC", "target": "CDK5 with p25", "assay": "enzyme activity", "conditions": "1 µM", "inhibition": "3%"}
{"Compound": "CC[C@H](C)[C@H](NC(=O)[C@H](CCC(N)=O)NC(=O)[C@H](CC(C)C)NC(=O)[C@H](CCSC)NC(=O)[C@H](CCCCN)NC(=O)[C@H](CO)NC(=O)[C@H](CO)NC(=O)[C@H](CCSC)NC(=O)[C@H](CC(C)C)NC(=O)[C@H](CC(N)=O)NC(=O)[C@@H](NC(=O)[C@@H](NC(=O)[C@H](CO)NC(=O)[C@H](CC(C)C)NC(=O)[C@H](CS)NC(=O)[C@H](CCCNC(=N)N)NC(=O)[C@H](CC(=O)O)NC(=O)[C@H](Cc1c[nH]c2ccccc12)NC(=O)[C@H](Cc1ccccc1)NC(=O)[C@H](C)NC(=O)[C@H](CCC(=O)O)NC(=O)[C@@H](N)CCCCN)C(C)C)[C@@H](C)CC)C(=O)N[C@@H](CC(N)=O)C(=O)N[C@@H](C)C(=O)O", "target": "CDK5 with p25", "assay": "enzyme activity, radiometric", "conditions": "250 µM", "inhibition": "59%"}
{"Compound": "COc1cc2ncnc(Nc3ccc(Oc4ccccc4)cc3C)c2cc1OC", "target": "CDK5 with p25", "assay": "enzyme activity", "conditions": "1 µM", "inhibition": "7%"}
{"Compound": "CNCc1ccc(-c2cc(-c3nc(-c4ccc(S(=O)(=O)C(C)C)cc4)cnc3N)on2)cc1", "target": "Cyclin-dependent kinase 5, with p35 (CDK5, Homo sapiens, UniProt Q00535)", "assay": "enzyme activity", "conditions": "2 µM", "inhibition": "16%"}
{"Compound": "CN(C)C1CCN(CC#Cc2nn(C3CCCC3)c3nc(NCc4ccccc4)ncc23)C1 (centres unmarked)", "target": "CDK5 with p25", "assay": "enzyme activity, FRET", "conditions": "10 µM", "inhibition": "3%"}
{"Compound": "Cc1ccc(-n2nc(C(C)(C)C)cc2NC(=O)Nc2ccc(OCCN3CCOCC3)c3ccccc23)cc1", "target": "CDK5 with p25", "assay": "enzyme activity", "conditions": "10 µM", "inhibition": "1%"}
{"Compound": "CCOc1cc(-c2nncn2C)ccc1Nc1ncc2cc(C)nc(NCC(C)(C)C)c2n1", "target": "CDK5 with p25", "assay": "enzyme activity, FRET", "conditions": "1 µM", "inhibition": "49%"}
{"Compound": "CCN1CCN(Cc2ccc(NC(=O)c3ccc(C)c(Oc4ccnc5[nH]ccc45)c3)cc2C(F)(F)F)CC1", "target": "Cyclin-dependent kinase 5 (CDK5, Homo sapiens, UniProt Q00535)", "assay": "target engagement in cells, chemoproteomics", "system": "Huh-7", "conditions": "10 µM", "inhibition": "-42.6%"}
